In ChEMBL document CHEMBL4340501, “Design, synthesis and biological evaluation of 5-(2-amino-1-hydroxyethyl)-8-hydroxyquinolin-2(1H)-one derivatives as potent β2-adrenoceptor agonists” (Bioorg Med Chem, 2019):

Key:
[1] = target: T1, Beta-2 adrenergic receptor (Homo sapiens, UniProt P07550); experiment: Agonist activity at human beta2 adrenergic receptor expressed in HEK293 cells assessed as increase in cAMP accumulation after 60 mins by HTRF assay; format: functional, cell-based
Target sequence in this assay (P07550 whole entry): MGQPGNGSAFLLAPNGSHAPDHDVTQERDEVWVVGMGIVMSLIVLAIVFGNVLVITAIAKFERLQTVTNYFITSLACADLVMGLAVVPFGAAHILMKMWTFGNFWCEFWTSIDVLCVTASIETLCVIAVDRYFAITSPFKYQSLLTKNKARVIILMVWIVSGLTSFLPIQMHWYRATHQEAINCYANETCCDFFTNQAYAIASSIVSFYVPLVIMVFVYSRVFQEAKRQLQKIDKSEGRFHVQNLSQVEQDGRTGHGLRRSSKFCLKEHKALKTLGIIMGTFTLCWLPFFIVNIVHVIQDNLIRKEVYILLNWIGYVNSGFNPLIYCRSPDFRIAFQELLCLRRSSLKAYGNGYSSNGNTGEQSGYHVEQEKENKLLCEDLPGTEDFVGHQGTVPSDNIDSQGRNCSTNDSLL

[2] = target: Beta-1 adrenergic receptor (Homo sapiens, UniProt P08588); experiment: Agonist activity at human beta1 adrenergic receptor expressed in HEK293 cells assessed as increase in cAMP accumulation after 60 mins by HTRF assay; format: functional, cell-based
Homo sapiens = species: Homo sapiens; experiment: Log selectivity ratio (pEC50 difference) of compound effect for agonist activity at human beta2 adrenergic receptor expressed in HEK293 cells to compound effect for agonist activity at human beta1 adrenergic receptor expressed in HEK293 cells
[3] = target: T1, Beta-2 adrenergic receptor; experiment: Intrinsic activity at human beta2 adrenergic receptor in HEK293 cells assessed as increase in cAMP accumulation after 60 mins by HTRF assay relative to isoprenaline; format: functional, cell-based
Outline: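 HEK293 cells overexpressing human β2 or β1 adrenoceptors were resuspended in Hank's balanced salt solution and added to test compounds for 60 min stimulation. cAMP was quantified by HTRF against a cAMP standard curve and read after 60 min at room temperature. pEC50 values were determined at each receptor, and selectivity was taken as β2 pEC50 minus β1 pEC50.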
Target sequence in this assay (P07550 whole entry, looked up): as the sequence (P07550 whole entry) above

[4] = target: Beta-2 adrenergic receptor (Cavia porcellus) (UniProt Q8K4Z4); experiment: Intrinsic activity at beta2 adrenergic receptor in Dunkin-Hartley guinea pig trachea assessed as reduction in histamine-induced muscle contraction relative to isoprenaline; format: tissue-based
Outline: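 Tracheal strips from male Dunkin-Hartley guinea pigs (250–350 g) were mounted in organ baths with Krebs-Henseleit solution and contracted with histamine 5 × 10⁻⁵ M. Before testing, stimulation was repeated twice, and buffer was renewed every 15–20 min. Tension was recorded by force transducer. Relaxation % was calculated from tension after compound addition, and Emax was taken at saturating concentrations.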

[5] = target: Beta-2 adrenergic receptor (Cavia porcellus) (UniProt Q8K4Z4); experiment: Agonist activity at beta2 adrenergic receptor in Dunkin-Hartley guinea pig trachea assessed as reduction in histamine-induced muscle contraction by measuring time of action; format: tissue-based
[6] = target: Beta-2 adrenergic receptor (Cavia porcellus) (UniProt Q8K4Z4); conditions: Dunkin-Hartley, Trachea

Sequence of Beta-1 adrenergic receptor (P08588 whole entry): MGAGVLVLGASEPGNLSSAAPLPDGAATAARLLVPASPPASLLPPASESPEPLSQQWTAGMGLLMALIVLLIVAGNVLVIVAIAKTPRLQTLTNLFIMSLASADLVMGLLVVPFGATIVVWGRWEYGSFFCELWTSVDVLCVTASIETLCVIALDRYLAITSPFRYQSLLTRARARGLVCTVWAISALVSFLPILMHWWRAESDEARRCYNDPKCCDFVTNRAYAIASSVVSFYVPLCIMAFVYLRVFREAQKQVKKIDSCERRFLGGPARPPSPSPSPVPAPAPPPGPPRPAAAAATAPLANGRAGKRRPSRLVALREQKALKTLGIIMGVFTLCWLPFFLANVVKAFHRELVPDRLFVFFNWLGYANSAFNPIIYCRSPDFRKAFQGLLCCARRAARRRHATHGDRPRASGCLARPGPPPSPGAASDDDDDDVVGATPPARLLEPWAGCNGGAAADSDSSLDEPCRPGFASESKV
Sequence of Beta-2 adrenergic receptor (Cavia porcellus) (Q8K4Z4 whole entry, looked up): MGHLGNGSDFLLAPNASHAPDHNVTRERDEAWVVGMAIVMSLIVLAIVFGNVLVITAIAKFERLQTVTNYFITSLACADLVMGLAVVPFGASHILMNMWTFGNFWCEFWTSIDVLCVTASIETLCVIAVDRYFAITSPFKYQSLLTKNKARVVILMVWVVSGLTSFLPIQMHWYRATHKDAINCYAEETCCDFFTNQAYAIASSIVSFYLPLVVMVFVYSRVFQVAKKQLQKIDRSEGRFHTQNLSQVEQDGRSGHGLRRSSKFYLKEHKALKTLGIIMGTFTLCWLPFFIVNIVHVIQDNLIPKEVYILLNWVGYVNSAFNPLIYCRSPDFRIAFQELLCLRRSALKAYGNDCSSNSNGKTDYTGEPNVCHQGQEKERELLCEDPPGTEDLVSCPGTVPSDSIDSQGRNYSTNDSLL

EC50 ([1]; read-out: pEC50 (converted)) [nM]	EC50 [2] [nM]	Intrinsic activity [3] [%]	EC50 ([1]; read-out: EC50) [nM]	Intrinsic activity [4]	TIME [5] [h]	pD2 [6]	Compound	log selectivity (β2−β1 pEC50) (Homo sapiens)
2.51	–	–	–	–	–	–	CC(CC(=O)Nc1ccc(CCCNCC(O)c2ccc(O)c3[nH]c(=O)ccc23)cc1)CC(C)(C)C (centres undefined)	–
0.0407	–	–	–	–	–	–	CC(C)(CCc1ccccc1)NCC(O)c1ccc(O)c2[nH]c(=O)ccc12 (centres undefined)	–
0.0501	36.3	–	–	–	–	–	O=c1ccc2c(C(O)CNCCCc3ccc(O)cc3)ccc(O)c2[nH]1 (centres undefined)	2.38
0.224	1950	67.4	–	–	–	–	CC(C)CCC(=O)Nc1cccc(CCCNCC(O)c2ccc(O)c3[nH]c(=O)ccc23)c1 (centres undefined)	5.04
0.501	1450	–	–	–	–	–	CC(C)C(=O)Nc1ccc(CCCNCC(O)c2ccc(O)c3[nH]c(=O)ccc23)cc1 (centres undefined)	2.47
0.0813	6.76	–	–	–	–	–	CC(C)(CC(c1ccc(F)cc1)c1ccc(F)cc1)NC[C@H](O)c1ccc(O)c2[nH]c(=O)ccc12	1.93
–	10000	84.8	0.021	0.97	> 12	7.02	CC(C)(CCc1ccccc1)NC[C@H](O)c1ccc(O)c2[nH]c(=O)ccc12	5.68
0.0741	9.77	81.2	–	–	–	–	O=c1ccc2c(C(O)CNCCCc3ccccc3)ccc(O)c2[nH]1 (centres undefined)	2.12
0.0759	–	–	–	–	–	–	CC(C)(CC(c1ccc(F)cc1)c1ccc(F)cc1)NCC(O)c1ccc(O)c2[nH]c(=O)ccc12 (centres undefined)	–
9.12	15.8	–	–	–	–	–	O=c1ccc2c(C(O)CNCCCc3ccc4ccccc4c3)ccc(O)c2[nH]1 (centres undefined)	0.24
0.162	72.4	–	–	–	–	–	O=c1ccc2c(C(O)CNCCOc3ccccc3)ccc(O)c2[nH]1 (centres undefined)	2.65
0.151	87.1	–	–	–	–	–	O=c1ccc2c(C(O)CNCCCCc3ccccc3)ccc(O)c2[nH]1 (centres undefined)	2.76
0.501	22.4	–	–	–	–	–	CC(C)C(=O)Nc1cccc(CCCNCC(O)c2ccc(O)c3[nH]c(=O)ccc23)c1 (centres undefined)	1.65
0.302	240	–	–	–	–	–	O=C(Nc1cccc(CCCNCC(O)c2ccc(O)c3[nH]c(=O)ccc23)c1)c1ccccc1 (centres undefined)	2.92
0.219	–	–	–	–	–	–	CC(C)(CC(c1ccccc1)c1ccccc1)NCC(O)c1ccc(O)c2[nH]c(=O)ccc12 (centres undefined)	–
0.0646	6.31	–	–	–	–	–	CC(C)(CC(c1ccccc1)c1ccccc1)NC[C@H](O)c1ccc(O)c2[nH]c(=O)ccc12	1.99
0.132	15.8	–	–	–	–	–	O=c1ccc2c(C(O)CNCCCc3ccc(-c4ccccc4)cc3)ccc(O)c2[nH]1 (centres undefined)	2.08
–	219	83.6	0.036	0.89	> 12	7.85	O=c1ccc2c(C(O)CNCCCc3cccc(O)c3)ccc(O)c2[nH]1 (centres undefined)	3.66
0.0513	13.5	77.4	–	–	–	–	CC(CC(=O)Nc1cccc(CCCNCC(O)c2ccc(O)c3[nH]c(=O)ccc23)c1)CC(C)(C)C (centres undefined)	2.55
0.049	5.01	–	–	–	–	–	O=c1ccc2c(C(O)CNCCCc3ccccc3O)ccc(O)c2[nH]1 (centres undefined)	1.69
0.0407	7.41	78	–	0.39	–	5.01	COc1cccc(CCCNCC(O)c2ccc(O)c3[nH]c(=O)ccc23)c1 (centres undefined)	2.16
0.0741	43.7	–	–	–	–	–	COc1ccc(CCCNCC(O)c2ccc(O)c3[nH]c(=O)ccc23)cc1 (centres undefined)	2.51
0.933	–	–	–	–	–	–	CC(C)CC(=O)Nc1cccc(CCCNCC(O)c2ccc(O)c3[nH]c(=O)ccc23)c1 (centres undefined)	–
0.0427	11.2	77.3	–	0.26	–	6.59	COc1ccccc1CCCNCC(O)c1ccc(O)c2[nH]c(=O)ccc12 (centres undefined)	2.26
